Like-named read-outs stand apart in the source and are kept apart here.

The values that follow come from PMC2597579 (Neuroscience letters, 2008).

Experiment [1] has as its target T1, α1β2γ2s GABAA receptor (rat subunits expressed in Xenopus laevis oocytes) (Rattus norvegicus, UniProt P18508+P62813+P63138). The experiment is classed as cell-based.
A further experiment deals with GABAA receptor. To be noted: cited from earlier work.
Experiment [2] deals with T1, α1β2γ2s GABAA receptor (rat subunits expressed in Xenopus laevis oocytes). It is filed as cell-based. An outline of the steps: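 Rat α1, β2, γ2S cRNAs injected 1:1:1 into defolliculated stage IV–V Xenopus laevis oocytes, kept 2–3 days at 18°C. Two-electrode voltage clamp at −60 mV, room temperature, Ca-free frog Ringer's pH 7.5. […] Percent change from control peak; t-test.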
This is another data set of the same source.

Another experiment relates to GABAA receptors. The following applies: ref Wan et al. [39], cited from earlier work.
A further experiment concerns α4β3γ1 GABAA receptor. The following applies: insulin, α4β3γ1 isoform; ref [40]; cited from earlier work.

T1 sequence (P62813 28-455): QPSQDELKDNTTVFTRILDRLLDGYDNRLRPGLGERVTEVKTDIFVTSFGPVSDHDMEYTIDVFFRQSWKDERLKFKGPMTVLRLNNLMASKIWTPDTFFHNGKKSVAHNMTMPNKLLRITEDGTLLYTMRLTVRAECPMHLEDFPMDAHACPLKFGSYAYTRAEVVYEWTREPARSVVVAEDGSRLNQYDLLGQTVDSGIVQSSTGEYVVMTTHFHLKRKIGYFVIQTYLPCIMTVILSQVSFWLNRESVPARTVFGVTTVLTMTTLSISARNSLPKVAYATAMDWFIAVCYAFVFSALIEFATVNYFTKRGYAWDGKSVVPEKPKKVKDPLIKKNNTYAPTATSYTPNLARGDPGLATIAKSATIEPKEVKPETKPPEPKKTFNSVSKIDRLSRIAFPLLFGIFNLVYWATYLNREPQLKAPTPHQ
T1 sequence (P63138 26-474): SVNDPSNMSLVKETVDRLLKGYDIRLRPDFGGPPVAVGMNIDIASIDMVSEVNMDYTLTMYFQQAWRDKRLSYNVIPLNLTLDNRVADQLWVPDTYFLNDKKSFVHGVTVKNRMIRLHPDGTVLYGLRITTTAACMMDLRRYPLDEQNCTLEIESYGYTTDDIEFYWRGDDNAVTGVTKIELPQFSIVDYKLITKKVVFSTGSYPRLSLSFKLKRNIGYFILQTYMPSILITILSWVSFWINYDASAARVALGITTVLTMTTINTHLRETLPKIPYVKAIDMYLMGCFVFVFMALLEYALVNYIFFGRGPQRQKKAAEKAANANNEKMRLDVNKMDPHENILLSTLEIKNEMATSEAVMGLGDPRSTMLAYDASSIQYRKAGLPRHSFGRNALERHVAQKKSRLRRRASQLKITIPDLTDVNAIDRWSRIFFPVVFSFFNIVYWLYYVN
T1 sequence (P18508 39-466): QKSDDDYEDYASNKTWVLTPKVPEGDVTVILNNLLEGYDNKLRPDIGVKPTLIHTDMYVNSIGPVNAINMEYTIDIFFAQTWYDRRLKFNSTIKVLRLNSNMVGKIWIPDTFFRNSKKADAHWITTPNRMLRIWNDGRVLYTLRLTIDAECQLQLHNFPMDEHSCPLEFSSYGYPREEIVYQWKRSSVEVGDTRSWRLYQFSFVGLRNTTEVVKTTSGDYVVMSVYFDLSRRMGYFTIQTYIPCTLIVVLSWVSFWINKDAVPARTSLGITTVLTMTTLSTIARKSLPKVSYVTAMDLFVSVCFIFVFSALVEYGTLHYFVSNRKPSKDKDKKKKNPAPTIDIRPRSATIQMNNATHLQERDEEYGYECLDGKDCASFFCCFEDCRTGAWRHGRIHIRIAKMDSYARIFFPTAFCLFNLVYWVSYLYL

Turning to `NCCCC(=O)O` [GABA, γ-aminobutyric acid, reference compound], in experiment [1] (concentration used for insulin dose response), the “approximate EC30 of GABA” value is ~1000 nM.

As to `CN1CCc2cc3c(cc2[C@H]1[C@@H]1OC(=O)c2c1ccc1c2OCO1)OCO3` [bicuculline], the “type of GABAA antagonism” value in the experiment on GABAA receptor (rightward shift in GABA EC50, no significant effect on maximal current, ref [2]) is listed as “typical competitive inhibitor”.

Regarding `c1ccc2c(c1)Cc1ccccc1-n1c-2nnc1N1CCNCC1` [pitrazepin], the “type of GABAA antagonism” value in the experiment on GABAA receptor (similar effects and shifts in GABA dose response curves, ref [14]) is given as “competitive inhibitors of the GABAA receptor”.

In the case of `COc1c(O[C@@H]2O[C@H](CO)[C@@H](O)[C@H](O)[C@H]2O)cc2c(c1OC)-c1ccc(SC)c(=O)cc1[C@@H](NC(C)=O)CC2` [thiocolchicoside], the “type of GABAA antagonism” value in the experiment on GABAA receptor (similar effects and shifts in GABA dose response curves, ref [11]) is “competitive inhibitors of the GABAA receptor”.

“insulin: pancreatic peptide hormone; bovine form (cat I-5500) from Sigma, dissolved in 0.1% acetic acid”: the “effect of insulin on GABA induced current” value is listed as “inhibits currents elicited by 1 µM GABA” in experiment [2] (1 nM insulin + 1 µM GABA), “inhibits currents elicited by 1 µM GABA” in experiment [2] (100 nM insulin + 1 µM GABA) and “no significant effect” in experiment [2] (100 nM insulin + 100 µM GABA). Also, the “reversibility of the inhibitory effect of insulin” value in experiment [2] (1 nM insulin, then 1 µM GABA only) is reported as “reversible”. For the same molecule, in experiment [2] (100 nM insulin), the “saturating insulin concentration” value was “at or near saturating”. Besides, the “percent change in GABA induced current” value in experiment [2] (100 nM insulin co-applied with 100 µM GABA (near saturating), not significant) is on record as −0.33 ± 2.0%. Also, the “inhibition of GABA induced current” value in experiment [2] (insulin co-applied with low (EC30–50) concentrations of GABA) was “about 38%”. Further, the “affinity of insulin for the GABA receptor” value in experiment [2] (stated in discussion, from insulin dose response) is “nanomolar affinity for the GABA receptor”. For the same molecule, in experiment [1] (100 nM insulin, GABA dose response 0.1 µM to 1 mM), the “maximal current with insulin, % of maximal” value came out at 99 ± 13%. Further, in the experiment with GABAA receptors (500 nM insulin), the “incubation time required for potentiating effect” value was “at least 10 minutes”. Also, the “insulin concentration required for potentiating effect” value in the experiment with GABAA receptors (incubation at least 10 minutes) is on record as 500 nM. Further, the “type of inhibition” value in the experiment on α4β3γ1 GABAA receptor is listed as “mixed type inhibition”.
